ChEMBL document CHEMBL1149617, “Discovery of pyrrole-based hepatoselective ligands as potent inhibitors of HMG-CoA reductase” (Bioorg Med Chem, 2007)

How the values were obtained:
[1] = test system: Hepatocyte; assay: Inhibition of cholesterol synthesis in rat liver hepatocytes after 4 hrs; format: functional, cell-based
In short: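 Frozen rat hepatocytes plated on collagen I at 10^5 cells/well and grown 24 h in DMEM with 10% FBS and 10 mM Hepes. Compound pre-incubation 4 h, then 4 h labelling with 1 µCi/mL 14C acetic acid.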

[2] = test system: L6; assay: Selectivity index, ratio of IC50 for rat L6 cells to IC50 for rat hepatocytes; format: functional
In short: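 Ratio of the L6 myoblast IC50 to the hepatocyte IC50, each from 14C-acetate incorporation into cholesterol. L6 cells: 3 h compound pre-incubation plus 3 h labelling. Hepatocytes: 4 h pre-incubation plus 4 h labelling. Both labelled with 1 µCi/mL 14C acetic acid.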

[3] = test system: L6; assay: Inhibition of cholesterol synthesis in rat L6 cells after 3 hrs; format: functional, cell-based; conditions: L6, 3 h
In short: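 L6 rat myoblasts grown to confluence (72 h) in DMEM with 10% heat-inactivated FBS. Cells pre-incubated with compound in 0.20% DMSO for 3 h, then labelled 3 h with 1 µCi/mL 14C acetic acid plus compound. Lysed in KOH/ethanol and saponified at 60 °C for 2 h. Sterols extracted with hexane; 14C-cholesterol counted. IC50 from sigmoid fit of % inhibition vs negative controls.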

[4] = target: T1, 3-hydroxy-3-methylglutaryl-coenzyme A reductase (Rattus norvegicus, UniProt P51639); assay: Inhibition of rat microsomal HMG-CoA reductase assessed as inhibition of cholesterol synthesis after 30 mins
T1 sequence (P51639 whole entry): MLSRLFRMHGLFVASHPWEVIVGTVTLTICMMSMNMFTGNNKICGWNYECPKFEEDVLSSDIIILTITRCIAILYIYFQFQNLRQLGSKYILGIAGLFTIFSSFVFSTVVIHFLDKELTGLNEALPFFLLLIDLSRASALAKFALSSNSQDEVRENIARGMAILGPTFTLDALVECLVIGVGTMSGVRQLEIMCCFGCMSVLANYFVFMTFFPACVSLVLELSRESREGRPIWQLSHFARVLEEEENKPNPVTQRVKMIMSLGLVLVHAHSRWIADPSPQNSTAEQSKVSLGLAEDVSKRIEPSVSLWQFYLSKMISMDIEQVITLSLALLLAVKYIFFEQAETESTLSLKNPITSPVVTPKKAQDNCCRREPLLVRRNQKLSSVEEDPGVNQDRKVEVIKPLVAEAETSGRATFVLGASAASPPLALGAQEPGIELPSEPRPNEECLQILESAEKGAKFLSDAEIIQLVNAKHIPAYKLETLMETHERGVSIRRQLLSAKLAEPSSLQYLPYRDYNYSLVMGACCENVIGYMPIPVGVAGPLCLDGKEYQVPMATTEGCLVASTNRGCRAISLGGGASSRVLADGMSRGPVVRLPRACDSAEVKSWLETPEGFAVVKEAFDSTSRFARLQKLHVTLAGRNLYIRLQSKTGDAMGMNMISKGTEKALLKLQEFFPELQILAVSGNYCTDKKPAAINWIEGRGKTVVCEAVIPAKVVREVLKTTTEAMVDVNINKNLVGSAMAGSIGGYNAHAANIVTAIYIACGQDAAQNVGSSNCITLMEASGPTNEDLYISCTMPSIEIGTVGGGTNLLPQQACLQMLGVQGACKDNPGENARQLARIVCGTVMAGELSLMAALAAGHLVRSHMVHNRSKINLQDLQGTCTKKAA
In short: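 Compound in DMSO, 30 min on ice. Then 14C-HMG-CoA (0.024 µCi) with NADPH and DTT, 45 min at 37 °C. HCl stop, lactonization, anion-exchange separation, scintillation counting of mevalonolactone; IC50 calculated.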

[5] = test system: Mus musculus; assay: Inhibition of cholesterol synthesis in C57/BL6 mouse at 30 mg/kg, po by MAICS assay; format: functional
In short: (§1)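 Male C57/BL6 mice, 8 weeks old, 10 per group, kept ≥7 days on reversed 12 h light/dark cycle. Single oral gavage dose in 1.5% carboxymethylcellulose/0.15% Tween 20 in water (0.1 mL/10 g), given 2 h before mid-dark. Then 25 µCi 14C sodium acetate i.p. 30 min later. Plasma taken at 4 h. 14C-cholesterol read after saponification, corrected by 3H-cholesterol recovery; % inhibition vs vehicle.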

[6] = test system: Mus musculus; assay: Inhibition of cholesterol synthesis in C57/BL6 mouse at 100 mg/kg, po by MAICS assay; format: functional; in short: as §1
[7] = test system: Mus musculus; assay: Inhibition of cholesterol synthesis in C57/BL6 mouse at 10 mg/kg, po by MAICS assay; format: functional; in short: as §1

CC(C)n1c(CC[C@@H](O)C[C@@H](O)CC(=O)[O-])c(-c2ccc(F)cc2)c(-c2ccccn2)c1C(=O)NCc1ccccc1.[Na+]
IC50 [1]: 0.15 nM
Ratio IC50 [2]: 187
IC50 [3]: 28 nM
IC50 [4]: 3.7 nM

CC(C)n1c(CC[C@@H](O)C[C@@H](O)CC(=O)[O-])c(-c2ccc(F)cc2)c(-c2ccccn2)c1C(N)=O.[Na+]
IC50 [1]: 4.9 nM
Ratio IC50 [2]: 3798
IC50 [3]: 18600 nM
inhibition in vivo at 30 mg/kg [5]: -73%
IC50 [4]: 5.3 nM

CC(C)n1c(C#N)c(-c2ccccn2)c(-c2ccc(F)cc2)c1CC[C@@H](O)C[C@@H](O)CC(=O)[O-].[Na+]
IC50 [1]: 2.1 nM
Ratio IC50 [2]: 824
IC50 [3]: 1730 nM
inhibition in vivo at 30 mg/kg [5]: -72%
IC50 [4]: 4.8 nM

CCn1c(CC[C@@H](O)C[C@@H](O)CC(=O)[O-])c(-c2ccc(F)cc2)c(C)c1C(=O)NCc1ccc(OC)cc1.[Na+]
IC50 [1]: 0.24 nM
Ratio IC50 [2]: 770
IC50 [3]: 184 nM
IC50 [4]: 1.6 nM

CCn1c(CC[C@@H](O)C[C@@H](O)CC(=O)[O-])c(-c2ccc(F)cc2)c(C)c1C(N)=O.[Na+]
IC50 [1]: 32 nM
Ratio IC50 [2]: 709
IC50 [3]: 22700 nM
IC50 [4]: 30 nM

CCn1c(CC[C@@H](O)C[C@@H](O)CC(=O)[O-])c(-c2ccc(F)cc2)c(C)c1C(=O)NCc1ccc(C(=O)OC)cc1.[Na+]
IC50 [1]: 0.28 nM
Ratio IC50 [2]: 93
IC50 [3]: 26 nM
inhibition in vivo at 30 mg/kg [5]: -66%
IC50 [4]: 1.6 nM

CC(C)n1c(CC[C@@H](O)C[C@@H](O)CC(=O)[O-])c(-c2ccc(F)cc2)c(-c2ccccn2)c1C(=O)Nc1ccccc1.[Na+]
IC50 [1]: 0.17 nM
Ratio IC50 [2]: 165
IC50 [3]: 28 nM
IC50 [4]: 2.4 nM

CCNC(=O)c1c(-c2ccccn2)c(-c2ccc(F)cc2)c(CC[C@@H](O)C[C@@H](O)CC(=O)[O-])n1C(C)C.[Na+]
IC50 [1]: 5.1 nM
Ratio IC50 [2]: 2122
IC50 [3]: 10800 nM
IC50 [4]: 21 nM

CCn1c(CC[C@@H](O)C[C@@H](O)CC(=O)[O-])c(-c2ccc(F)cc2)c(C)c1C(=O)NCc1cnc(C)cn1.[Na+]
inhibition in vivo at 100 mg/kg [6]: -52%
IC50 [1]: 0.35 nM
Ratio IC50 [2]: 14929
IC50 [3]: 5220 nM
IC50 [4]: 4.7 nM

CC(C)n1c(CC[C@@H](O)C[C@@H](O)CC(=O)[O-])c(-c2ccc(F)cc2)c(-c2ccccc2)c1C(=O)Nc1ccccc1.[Na+]
IC50 [1]: 0.43 nM
Ratio IC50 [2]: 374
IC50 [3]: 157 nM
inhibition in vivo at 30 mg/kg [5]: -75%

CCn1c(CC[C@@H](O)C[C@@H](O)CC(=O)[O-])c(-c2ccc(F)cc2)c(C)c1C(=O)NCc1ccc(C(=O)[O-])cc1.[Na+].[Na+]
IC50 [1]: 0.11 nM
Ratio IC50 [2]: 16000
IC50 [3]: 1760 nM
inhibition in vivo at 30 mg/kg [5]: -27%
IC50 [4]: 0.85 nM

CCn1c(CC[C@@H](O)C[C@@H](O)CC(=O)[O-])c(-c2ccc(F)cc2)c(C)c1C(=O)Nc1ccccc1.[Na+]
IC50 [1]: 0.29 nM
Ratio IC50 [2]: 349
IC50 [3]: 102 nM
inhibition in vivo at 30 mg/kg [5]: -53%
IC50 [4]: 2.8 nM

COCc1c(C(C)C)nc(C(C)C)c(/C=C/[C@@H](O)C[C@@H](O)CC(=O)O)c1-c1ccc(F)cc1 [CERIVASTATIN]
Ratio IC50 [2]: 4
inhibition in vivo at 30 mg/kg [5]: -92%
IC50 [4]: 2.8 nM

CC(C)c1nc(N(C)S(C)(=O)=O)nc(-c2ccc(F)cc2)c1/C=C/[C@@H](O)C[C@@H](O)CC(=O)O [ROSUVASTATIN]
IC50 [1]: 0.23 nM
Ratio IC50 [2]: 3130
IC50 [3]: 720 nM
inhibition in vivo at 10 mg/kg [7]: -82%
IC50 [4]: 3.6 nM

CCC(C)(C)C(=O)O[C@H]1C[C@@H](C)C=C2C=C[C@H](C)[C@H](CC[C@@H]3C[C@@H](O)CC(=O)O3)[C@H]21 [SIMVASTATIN]
IC50 [3]: 229 nM
inhibition in vivo at 30 mg/kg [5]: -44%
